Results: ChEMBL document CHEMBL5058577, “EUbOPEN Chemogenomics Library 2 (Multiplex)” (2022)

System: U2OS
Experiment: Multiplex assay against U2OS
Type: toxicity, cell-based
Conditions: human
Procedure, shortened: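 Per cents of healthy-nucleus cells form the tubulin, mitochondrial-mass and membrane-permeability phenotype values. Live cells were stained at seeding with Hoechst33342, BioTracker Green Microtubule Cytoskeleton Dye, MitoTracker Red and Annexin V Alexa Fluor 680. After compound addition they were imaged on a CQ1 microscope at 37°C and 5% CO2, and CellPathfinder machine-learning gating split them into Hoechst high-intensity objects or normal cells, normal cells into healthy, pyknosed or fragmented nuclei, and pyknosed cells into mitotic or apoptotic.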

[1] = 12 h, 1 µM, compound concentration 1 uM, replicate 1
[2] = 12 h, 1 µM, compound concentration 1 uM, replicate 2
[3] = 12 h, 10 µM, compound concentration 10 uM, replicate 1
[4] = 12 h, 10 µM, compound concentration 10 uM, replicate 2
[5] = 24 h, 1 µM, compound concentration 1 uM, replicate 1
[6] = 24 h, 1 µM, compound concentration 1 uM, replicate 2
[7] = 24 h, 10 µM, compound concentration 10 uM, replicate 1
[8] = 24 h, 10 µM, compound concentration 10 uM, replicate 2
[9] = 48 h, 1 µM, compound concentration 1 uM, replicate 1
[10] = 48 h, 1 µM, compound concentration 1 uM, replicate 2
[11] = 48 h, 10 µM, compound concentration 10 uM, replicate 1
[12] = 48 h, 10 µM, compound concentration 10 uM, replicate 2

## Cc1cnc(-c2cc(N3CCN(C(=O)CCS(C)(=O)=O)CC3)ncc2Cl)c(C)c1
[1]
  Population Apoptotic (%): 86%
  Population Fragmented Nuclei (%): 37%
  Population Healthy Nuclei (%): 54%
  Population Hoechst High Intensity Objects (%): 2%
  Population Membrane Permeable-Phenotype (%): 10%
  Population Mitochondria Different-Phenotype (%): 1%
  Population Mitotic Cells (%): 13%
  Population Normal (%): 97%
  Population Pyknosed Nuclei (%): 8%
  Population Tubulin-Different-Phenotype (%): 2%
  Total Cell Count: 183
[2]
  Population Apoptotic (%): 100%
  Population Fragmented Nuclei (%): 18%
  Population Healthy Nuclei (%): 73%
  Population Hoechst High Intensity Objects (%): 1%
  Population Mitochondria Different-Phenotype (%): 7%
  Population Mitotic Cells (%): 0%
  Population Normal (%): 98%
  Population Tubulin-Different-Phenotype (%): 7%
  Total Cell Count: 111
[3]
  Population Apoptotic (%): 85%
  Population Fragmented Nuclei (%): 24%
  Population Healthy Nuclei (%): 67%
  Population Hoechst High Intensity Objects (%): 1%
  Population Membrane Permeable-Phenotype (%): 4%
  Population Mitochondria Different-Phenotype (%): 3%
  Population Mitotic Cells (%): 14%
  Population Normal (%): 98%
  Population Pyknosed Nuclei (%): 8%
  Population Tubulin-Different-Phenotype (%): 1%
  Total Cell Count: 258
[4]
  Population Apoptotic (%): 75%
  Population Fragmented Nuclei (%): 17%
  Population Healthy Nuclei (%): 73%
  Population Membrane Permeable-Phenotype (%): 20%
  Population Mitochondria Different-Phenotype (%): 7%
  Population Mitotic Cells (%): 25%
  Population Pyknosed Nuclei (%): 9%
  Population Tubulin-Different-Phenotype (%): 15%
  Total Cell Count: 88
[5]
  Population Apoptotic (%): 80%
  Population Fragmented Nuclei (%): 30%
  Population Healthy Nuclei (%): 62%
  Population Hoechst High Intensity Objects (%): 2%
  Population Membrane Permeable-Phenotype (%): 5%
  Population Mitochondria Different-Phenotype (%): 3%
  Population Mitotic Cells (%): 20%
  Population Normal (%): 97%
  Population Pyknosed Nuclei (%): 6%
  Population Tubulin-Different-Phenotype (%): 2%
  Total Cell Count: 220
[6]
  Population Apoptotic (%): 90%
  Population Fragmented Nuclei (%): 17%
  Population Healthy Nuclei (%): 75%
  Population Membrane Permeable-Phenotype (%): 8%
  Population Mitochondria Different-Phenotype (%): 5%
  Population Mitotic Cells (%): 10%
  Population Pyknosed Nuclei (%): 7%
  Population Tubulin-Different-Phenotype (%): 8%
  Total Cell Count: 136
[7]
  Population Apoptotic (%): 80%
  Population Fragmented Nuclei (%): 20%
  Population Healthy Nuclei (%): 74%
  Population Hoechst High Intensity Objects (%): 2%
  Population Membrane Permeable-Phenotype (%): 4%
  Population Mitochondria Different-Phenotype (%): 2%
  Population Mitotic Cells (%): 20%
  Population Normal (%): 97%
  Population Pyknosed Nuclei (%): 4%
  Population Tubulin-Different-Phenotype (%): 0%
  Total Cell Count: 309
[8]
  Population Apoptotic (%): 85%
  Population Fragmented Nuclei (%): 21%
  Population Healthy Nuclei (%): 64%
  Population Hoechst High Intensity Objects (%): 0%
  Population Membrane Permeable-Phenotype (%): 18%
  Population Mitochondria Different-Phenotype (%): 1%
  Population Mitotic Cells (%): 14%
  Population Normal (%): 99%
  Population Pyknosed Nuclei (%): 13%
  Population Tubulin-Different-Phenotype (%): 7%
  Total Cell Count: 103
[9]
  Population Apoptotic (%): 78%
  Population Fragmented Nuclei (%): 29%
  Population Healthy Nuclei (%): 63%
  Population Hoechst High Intensity Objects (%): 0%
  Population Membrane Permeable-Phenotype (%): 3%
  Population Mitochondria Different-Phenotype (%): 2%
  Population Mitotic Cells (%): 21%
  Population Normal (%): 99%
  Population Pyknosed Nuclei (%): 7%
  Population Tubulin-Different-Phenotype (%): 1%
  Total Cell Count: 325
[10]
  Population Apoptotic (%): 95%
  Population Fragmented Nuclei (%): 15%
  Population Healthy Nuclei (%): 73%
  Population Hoechst High Intensity Objects (%): 1%
  Population Membrane Permeable-Phenotype (%): 4%
  Population Mitochondria Different-Phenotype (%): 5%
  Population Mitotic Cells (%): 5%
  Population Normal (%): 98%
  Population Pyknosed Nuclei (%): 10%
  Population Tubulin-Different-Phenotype (%): 3%
  Total Cell Count: 184
[11]
  Population Apoptotic (%): 94%
  Population Fragmented Nuclei (%): 11%
  Population Healthy Nuclei (%): 80%
  Population Hoechst High Intensity Objects (%): 1%
  Population Membrane Permeable-Phenotype (%): 4%
  Population Mitochondria Different-Phenotype (%): 2%
  Population Mitotic Cells (%): 5%
  Population Normal (%): 98%
  Population Pyknosed Nuclei (%): 7%
  Population Tubulin-Different-Phenotype (%): 2%
  Total Cell Count: 485
[12]
  Population Apoptotic (%): 100%
  Population Fragmented Nuclei (%): 22%
  Population Healthy Nuclei (%): 71%
  Population Hoechst High Intensity Objects (%): 3%
  Population Membrane Permeable-Phenotype (%): 13%
  Population Mitochondria Different-Phenotype (%): 7%
  Population Mitotic Cells (%): 0%
  Population Normal (%): 96%
  Population Pyknosed Nuclei (%): 5%
  Population Tubulin-Different-Phenotype (%): 7%
  Total Cell Count: 141
